The source made the active and inactive calls. The rule behind the calls is not given here.
Tests used:
[1] = Metabolic stability in human liver microsomes assessed as compound remaining at 1 uM measured at 15 mins by LC-MS/MS analysis relative to control; assay type: ADME, Microsome; settings: read-out: Stability
In short: (§1)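 Pooled human liver microsomes (150 donors, 0.5 mg protein/ml) with 2.5 mM NADPH and 3.3 mM MgCl2 in 100 mM phosphate pH 7.4, 0.1% DMSO final, 37 °C, reaction started with microsomes. Aliquots quenched in cold acetonitrile with internal standard; LC-MS/MS in positive-ion ESI MRM mode. Percent remaining is analyte/internal-standard peak-area ratio versus 0 min ×100; duplicates.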

[2] = Metabolic stability in human liver microsomes assessed as compound remaining at 10 uM measured at 30 mins by LC-MS/MS analysis relative to control; assay type: ADME, Microsome; settings: read-out: Stability; in short: as §1
[3] = Metabolic stability in human liver microsomes assessed as compound remaining at 10 uM measured at 15 mins by LC-MS/MS analysis relative to control; assay type: ADME, Microsome; settings: read-out: Stability; in short: as §1
[4] = Metabolic stability in heat inactivated human liver microsomes assessed as compound remaining at 1 uM measured at 60 mins by LC-MS/MS analysis relative to control; assay type: ADME, Microsome; settings: heat-inactivated liver microsomes, read-out: Stability
In short: (§2)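 Control incubation with heat-inactivated human liver microsomes (0.5 mg protein/ml) in 100 mM phosphate pH 7.4, 37 °C, sampled at 0 and 60 min. Samples quenched in acetonitrile with internal standard and analysed by LC-MS/MS. Percent remaining is the peak-area ratio relative to 0 min ×100; duplicates.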

[5] = Metabolic stability in human liver microsomes assessed as compound remaining at 1 uM measured at 30 mins by LC-MS/MS analysis relative to control; assay type: ADME, Microsome; settings: liver microsomes, read-out: Stability; in short: as §1
[6] = Metabolic stability in human liver microsomes assessed as compound remaining at 1 uM measured at 60 mins by LC-MS/MS analysis relative to control; assay type: ADME, Microsome; settings: liver microsomes, read-out: Stability; in short: as §1
[7] = Metabolic stability in heat inactivated human liver microsomes assessed as compound remaining at 10 uM measured at 60 mins by LC-MS/MS analysis relative to control; assay type: ADME, Microsome; settings: read-out: Stability; in short: as §2
[8] = Metabolic stability in human liver microsomes assessed as compound remaining at 10 uM measured at 60 mins by LC-MS/MS analysis relative to control; assay type: ADME, Microsome; settings: read-out: Stability; in short: as §1
[9] = target: Gamma-aminobutyric acid receptor subunit alpha-3 (Rattus norvegicus) (UniProt P20236); experiment: Agonist activity at rat GABAA alpha3beta3gamma2 receptor expressed in Xenopus oocytes assessed as stimulation of GABA-induced chloride current at 100 nM incubated 30 secs prior to GABA induction measured after 15 mins by two-electrode voltage clamp assay relative to control; assay type: cell-based; settings: Oocyte
Gamma-aminobutyric acid receptor subunit alpha-3 (Rattus norvegicus), sequence (P20236 whole entry, the tested form may be a part): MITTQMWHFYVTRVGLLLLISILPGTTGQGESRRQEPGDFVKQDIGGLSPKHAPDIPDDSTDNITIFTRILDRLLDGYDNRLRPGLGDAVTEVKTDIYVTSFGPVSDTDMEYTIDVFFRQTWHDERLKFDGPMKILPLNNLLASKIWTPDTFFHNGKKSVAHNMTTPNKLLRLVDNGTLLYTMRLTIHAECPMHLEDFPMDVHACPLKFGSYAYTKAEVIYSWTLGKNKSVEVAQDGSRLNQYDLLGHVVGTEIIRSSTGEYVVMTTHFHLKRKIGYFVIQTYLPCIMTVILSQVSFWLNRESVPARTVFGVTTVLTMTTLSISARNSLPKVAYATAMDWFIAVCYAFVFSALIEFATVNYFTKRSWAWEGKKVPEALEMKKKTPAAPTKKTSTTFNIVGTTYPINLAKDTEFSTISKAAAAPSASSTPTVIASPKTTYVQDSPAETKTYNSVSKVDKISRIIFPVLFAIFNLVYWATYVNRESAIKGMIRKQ
In short: (§3)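 Rat GABAA β3 and γ2 cDNAs plus α1, α2, α3 or α5 cDNA injected into Xenopus oocytes; follicle layers removed 36 h later. Two-electrode recording with […]-filled electrodes; oocytes perfused with Ringer (90 mM NaCl, 5 mM HEPES pH 7.4, 1 mM MgCl2, KCl, CaCl2) switched to GABA at EC3 with drug (0.1% DMSO final). Mean ± SEM, 3–4 oocytes, ≥2 batches.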

[10] = target: Gamma-aminobutyric acid receptor subunit alpha-3 (Rattus norvegicus) (UniProt P20236); experiment: Agonist activity at rat GABAA alpha3beta3gamma2 receptor expressed in Xenopus oocytes assessed as stimulation of GABA-induced chloride current at 1 uM incubated 30 secs prior to GABA induction measured after 15 mins by two-electrode voltage clamp assay relative to control; assay type: cell-based; settings: Oocyte; in short: as §3
[11] = target: T1, GABA-A receptor; alpha-1/beta-2/gamma-2 (Rattus norvegicus) (UniProt P18508+P62813+P63138); experiment: Agonist activity at rat GABAA alpha1beta3gamma2 receptor expressed in Xenopus oocytes assessed as stimulation of GABA-induced chloride current at 1 uM incubated 30 secs prior to GABA induction measured after 15 mins by two-electrode voltage clamp assay relative to control; assay type: cell-based; settings: Oocyte; in short: as §3
[12] = target: T2, GABA A receptor alpha-5/beta-3/gamma-2 (Rattus norvegicus) (UniProt P18508+P19969+P63079); experiment: Agonist activity at rat GABAA alpha5beta3gamma2 receptor expressed in Xenopus oocytes assessed as stimulation of GABA-induced chloride current at 1 uM incubated 30 secs prior to GABA induction measured after 15 mins by two-electrode voltage clamp assay relative to control; assay type: cell-based; settings: Oocyte; in short: as §3
[13] = target: T3, GABA A receptor alpha-2/beta-2/gamma-2 (Rattus norvegicus) (UniProt P18508+P23576+P63138); experiment: Agonist activity at rat GABAA alpha2beta3gamma2 receptor expressed in Xenopus oocytes assessed as stimulation of GABA-induced chloride current at 100 nM incubated 30 secs prior to GABA induction measured after 15 mins by two-electrode voltage clamp assay relative to control; assay type: cell-based; settings: Oocyte; in short: as §3
[14] = target: T1, GABA-A receptor; alpha-1/beta-2/gamma-2 (Rattus norvegicus); experiment: Agonist activity at rat GABAA alpha1beta3gamma2 receptor expressed in Xenopus oocytes assessed as stimulation of GABA-induced chloride current at 100 nM incubated 30 secs prior to GABA induction measured after 15 mins by two-electrode voltage clamp assay relative to control; assay type: cell-based; settings: Oocyte; in short: as §3
[15] = target: T3, GABA A receptor alpha-2/beta-2/gamma-2 (Rattus norvegicus); experiment: Agonist activity at rat GABAA alpha2beta3gamma2 receptor expressed in Xenopus oocytes assessed as stimulation of GABA-induced chloride current at 1 uM incubated 30 secs prior to GABA induction measured after 15 mins by two-electrode voltage clamp assay relative to control; assay type: cell-based; settings: Oocyte; in short: as §3
[16] = target: T2, GABA A receptor alpha-5/beta-3/gamma-2 (Rattus norvegicus); experiment: Agonist activity at rat GABAA alpha5beta3gamma2 receptor expressed in Xenopus oocytes assessed as stimulation of GABA-induced chloride current at 100 nM incubated 30 secs prior to GABA induction measured after 15 mins by two-electrode voltage clamp assay relative to control; assay type: cell-based; settings: Oocyte; in short: as §3
Rattus norvegicus [17] = experiment: Sedative activity in rat assessed as reduction of D-amphetamine sulfate-induced locomotion at 3 mg/kg, ip administered 20 mins prior to testing measured for 90 mins relative to vehicle-treated control; assay type: functional, organism-based; parameters: dose 3 mg/kg
In short: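 Rats kept ≥10 days on a reversed light/dark cycle. Drug or saline (2 ml/kg) given i.p. 20 min before an open-field arena; spontaneous x–y locomotion recorded 30 min by beam breaks. D-amphetamine sulfate 0.5 mg/kg i.p. then given, and locomotion recorded a further 90 min.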

Rattus norvegicus [18] = experiment: Anxiolytic activity in rat assessed as increase in time spent in lighted area at 3 mg/kg, ip administered 20 mins prior to testing measured for 30 mins by light/dark cycle test relative to vehicle-treated control; assay type: functional, organism-based; parameters: dose 3 mg/kg

Compound	remaining at 0.25 h, 1 µM [1]	remaining at 0.5 h, 10 µM [2]	remaining at 0.25 h, 10 µM [3]	remaining at 1 h, 1 µM [4]	remaining at 0.5 h, 1 µM [5]	remaining at 1 h, 1 µM [6]	remaining at 1 h, 10 µM [7]	remaining at 1 h, 10 µM [8]	Activity [9]	Activity [10]	Activity [11]	Activity [12]	Activity [13]	Activity [14]	Activity [15]	Activity [16]	Activity (Rattus norvegicus [17])	Activity (Rattus norvegicus [18])
C#Cc1ccc2c(c1)C(c1ccccn1)=NCc1c(C(=O)O)ncn1-2	102%	86.1%	91.4%	97%	105%	110%	88.3%	85.9%	–	–	–	–	–	–	–	–	–	–
C#Cc1ccc2c(c1)C(c1ccccc1F)=NCc1c(C(=O)OCC)ncn1-2	13.5%	3.6%	20%	102%	2.2%	0.3%	110%	0.6%	–	–	–	–	–	–	–	–	–	–
C#Cc1ccc2c(c1)C(c1ccccc1)=NCc1c(C(=O)NC)ncn1-2	87.3%	104%	107%	114%	37.5%	5.2%	114%	82.8%	412%	831%	192%	307%	211%	132%	287%	257%	–	–
CN1C(=O)CN=C(c2ccccc2)c2cc(Cl)ccc21	–	–	–	–	–	–	–	–	–	–	–	–	–	–	–	–	Active	Active
C#Cc1ccc2c(c1)C(c1ccccc1)=NCc1c(C(=O)OCC)ncn1-2	41.4%	13.9%	47.6%	107%	11.2%	1.5%	102%	1.7%	–	–	–	–	–	–	–	–	–	–
C#Cc1ccc2c(c1)C(c1ccccc1)=NCc1c(C(=O)O)ncn1-2	108%	94.8%	95.3%	106%	110%	111%	97.2%	94.8%	–	–	–	–	–	–	–	–	–	–

— ChEMBL document CHEMBL2331169, “Search for α3β₂/₃γ2 subtype selective ligands that are stable on human liver microsomes” (Bioorg Med Chem, 2013)
